This passage reports Activity results from ChEMBL document CHEMBL1687829, “Evaluation of hepatotoxicity with off-label oral-treatment doses of voriconazole for invasive fungal infections” (Antimicrob Agents Chemother, 2011).

Each structure is given as a SMILES string.

Series [1] has as its system Homo sapiens. Kind of series: Hepatotoxicity in patient assessed as three times increase in upper limit of normal AST level at 297.3 mg, po bid for 76.1 days. The class given is toxicity, organism-based. Conditions: in vivo, 1826.4 h. Summed up: (§1)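 Retrospective cohort at one hospital, 2006–2008. Patients received ≥7 days of oral voriconazole treatment for possible, probable or proven invasive fungal infection, with baseline and follow-up liver enzymes available; prophylaxis use was excluded. Groups were fixed 200 mg twice daily (n = 25) or weight-based 4 mg/kg twice daily after day 1 (n = 84). Read-out was number (%) of patients with a value >5× baseline or >3× ULN.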

The subject of series [2] is Homo sapiens. Description: Hepatotoxicity in patients assessed as five times increase in baseline bilirubin level at 200 mg, po bid for 72 days. Conditions: in vivo, 1728 h. The class given is toxicity, organism-based. In outline:
as §1

Series [3] has as its system Homo sapiens. Kind of series: Hepatotoxicity in patients assessed as three times increase in upper limit of normal bilirubin level at 297.3 mg, po bid for 76.1 days. Conditions: in vivo, 1826.4 h. The class given is toxicity, organism-based. Summed up: as §1
Series [4] has as its system Homo sapiens. Kind of series: Hepatotoxicity in patient assessed as five times increase in baseline […] level at 297.3 mg, po bid for 76.1 days. The class given is toxicity, organism-based. Conditions: in vivo, 1826.4 h. Summed up:
as §1

The subject of series [5] is Homo sapiens. Description: Hepatotoxicity in patient assessed as five times increase in baseline AST level at 200 mg, po bid for 72 days. Conditions: in vivo, 1728 h. The class given is toxicity, organism-based. Summed up: as §1
For series [6], the system named is Homo sapiens. Kind of series: Toxicity in patients assessed as adverse event at 200 mg, po bid for 72 days. The class given is organism-based. Conditions: in vivo, 1728 h. In outline:
(§2)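 Same retrospective cohort (fixed 200 mg twice daily, n = 25, versus weight-based oral dosing, n = 84; ≥7 days of treatment). The outcome was voriconazole discontinuation that the practitioner attributed to an adverse drug event, taken from the medical records. Counts and % per group were compared between groups.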

Series [7] deals with Homo sapiens. Kind of series: Hepatotoxicity in patients assessed as three times increase in upper limit of normal bilirubin level at 200 mg, po bid for 72 days. The class given is toxicity, organism-based. Conditions: in vivo, 1728 h. Summed up: as §1
The test system of series [8] is Homo sapiens. Description: Hepatotoxicity in patient assessed as five times increase in baseline ALP level at 200 mg, po bid for 72 days. The class given is toxicity, organism-based. Conditions: in vivo, 1728 h. In outline: as §1
The test system of series [9] is Homo sapiens. Kind of series: Hepatotoxicity in patient assessed as three times increase in upper limit of normal ALT level at 297.3 mg, po bid for 76.1 days. The class given is toxicity, organism-based. Conditions: in vivo, 1826.4 h. Summed up: as §1
For series [10], the system named is Homo sapiens. Kind of series: Hepatotoxicity in patients assessed as five times increase in baseline bilirubin level at 297.3 mg, po bid for 76.1 days. The class given is toxicity, organism-based. Conditions: in vivo, 1826.4 h. Summed up:
as §1

The test system of series [11] is Homo sapiens. Description: Toxicity in patients assessed as adverse event at 297.3 mg, po bid for 76.1 days. Conditions: in vivo, 1826.4 h. The class given is organism-based. Summed up:
as §2

The test system of series [12] is Homo sapiens. Kind of series: Hepatotoxicity in patient assessed as three times increase in upper limit of normal […] level at 200 mg, po bid for 72 days. The class given is toxicity, organism-based. Conditions: in vivo, 1728 h. In outline: as §1
The subject of series [13] is Homo sapiens. Description: Toxicity in patient assessed as visual disturbance at 200 mg, po bid for 72 days. The class given is organism-based. Conditions: in vivo, 1728 h. In outline: (§3)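 Retrospective chart review of the same cohort: adults on ≥7 days of oral voriconazole treatment, either fixed 200 mg twice daily (n = 25) or weight-based dosing (n = 84). Visual disturbances were taken from the medical records as a secondary adverse-event endpoint and given as number (%) of patients per group.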

Series [14] concerns Homo sapiens. Kind of series: Hepatotoxicity in patient assessed as five times increase in baseline ALT level at 200 mg, po bid for 72 days. The class given is toxicity, organism-based. Conditions: in vivo, 1728 h. In outline: as §1
Series [15] deals with Homo sapiens. Description: Hepatotoxicity in patient assessed as three times increase in upper limit of normal AST level at 200 mg, po bid for 72 days. The class given is toxicity, organism-based. Conditions: in vivo, 1728 h. In outline: as §1
Series [16] deals with Homo sapiens. Kind of series: Hepatotoxicity in patient assessed as five times increase in baseline ALT level at 297.3 mg, po bid for 76.1 days. The class given is toxicity, organism-based. Conditions: in vivo, 1826.4 h. In outline: as §1
Series [17] has as its system Homo sapiens. Description: Hepatotoxicity in patient assessed as five times increase in baseline AST level at 297.3 mg, po bid for 76.1 days. The class given is toxicity, organism-based. Conditions: in vivo, 1826.4 h. In outline:
as §1

In series [18] the test system is Homo sapiens. Kind of series: Toxicity in patient assessed as visual disturbance at 297.3 mg, po bid for 76.1 days. The class given is organism-based. Conditions: in vivo, 1826.4 h. In outline: as §3
In series [19] the test system is Homo sapiens. Description: Hepatotoxicity in patient assessed as three times increase in upper limit of normal ALT level at 200 mg, po bid for 72 days. The class given is toxicity, organism-based. Conditions: in vivo, 1728 h. In outline: as §1
The test system of series [20] is Homo sapiens. Kind of series: Hepatotoxicity in patient assessed as three times increase in upper limit of normal […] level at 297.3 mg, po bid for 76.1 days. The class given is toxicity, organism-based. Conditions: in vivo, 1826.4 h. In outline: as §1

Consider `C[C@@H](c1ncncc1F)[C@](O)(Cn1cncn1)c1ccc(F)cc1F` [VORICONAZOLE], for which the Activity in the series on Homo sapiens [1] is 20.2%; with Homo sapiens [2], 12%; in the series with Homo sapiens [3], 6%; in the series with Homo sapiens [4], 3.6%; with Homo sapiens [5] it was 12%; with Homo sapiens [6], 0%. The Activity with Homo sapiens [7] came out at 16%; with Homo sapiens [8] it was 4%; with Homo sapiens [9], 15.5%; in the series on Homo sapiens [10] it was 3.6%; in the series on Homo sapiens [11] it was 16.9%; with Homo sapiens [12], 32%. The Activity in the series with Homo sapiens [13] amounted to 4%; in the series on Homo sapiens [14], 24%; in the series with Homo sapiens [15] it was 16%; in the series on Homo sapiens [16] it was 13.1%; in the series on Homo sapiens [17] it was 15.5%; in the series with Homo sapiens [18] it was 3.6%. For the same molecule, the Activity in the series with Homo sapiens [19] amounted to 12%; in the series on Homo sapiens [20] it was 11.9%.
